Screening data deposited in PubChem BioAssay by Sanford-Burnham Center for Chemical Genomics.
Jurkat NFkB inh: lowers PMA/ionomycin-induced NF-kB signal in Jurkat cells; PMA/ionomycin-induced NF-kB luciferase reporter, luminescence; 0.53% of 330,000 active; inhibition, % at 4 µM; in the data active = inhibition above about 50%
697 NFkB inh: lowers PMA/ionomycin-induced NF-kB signal in 697 B cells. inhibition, % at 4 µM. 697 B-cell NF-kB luciferase reporter, 16 h. 0.33% of 330,000 active; in the data active = inhibition above about 35%
UPR XBP1 act: adaptive UPR (XBP1) activation; CHO-XBP1 luciferase reporter, IRE1-XBP1 UPR activation, luminescence; percent of tunicamycin response, DMSO as zero; activation, % at 20 µM; 0.33% of 330,000 active; AID 463104;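 active = versus positive control, 20 µM dose yields 30% or more activation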;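 also: 100% = tunicamycin at 10 µg/mL and 0% = DMSO only wells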
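Test system: CHO-XBP1 luciferase reporter cells | Buffer or medium: Serum-containing F12 medium, 10% FBS | Schedule: 6 h compound exposure at 37 °C, 5% CO2 | Detection: Steady-Glo luciferase glow luminescence, 10 min after reagent addition | Read-out basis: Activation, % of tunicamycin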
CHOP UPR activ: activators of apoptotic arm of unfolded protein response (CHOP); CHO-CHOP luciferase reporter, UPR activation, luminescence; percent of tunicamycin response over DMSO baseline; 0.34% of 330,000 active; activation, % at 10 µM;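 active = at 10 µM dose, activation of 40% or more, normalized to positive control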;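 also: 100% = tunicamycin at 10 µg/mL and 0% = DMSO alone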
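Evaluation: % reporter activation, DMSO baseline versus tunicamycin full activation; System: CHO-CHOP luciferase reporter cell line; Input: 500 cells/well; Incubation: 6 h compound treatment, 37 °C; Measured by: Steady-Glo luciferase luminescence; Dosing: one dose, 10 µM in 0.5% DMSO; Buffer or medium: F12 medium, 10% FBS; Benchmarks: positive tunicamycin 10 µg/mL, negative DMSO alone.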
CRFBP-R2 block: CRF-BP/CRF-R2 complex antagonism; inhibition, % at 11.8 µM; HEK293 CRF-R2/CRF-BP, CRF-induced calcium fluorescence; 0.59% of 350,000 active;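 active = inhibition of the ligand-induced calcium signal above about 50% at the single tested concentration, limit read from the data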
Jurkat NFkB conf: inhibitors of the PMA/ionomycin-induced NF-kB reporter in Jurkat cells, retest. shares compounds with Jurkat NFkB inh. Jurkat NF-kB luciferase, 16 h. inhibition, % at 4 µM. 27% of 2,700 active. AID 435020;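 active = inhibition reaching about 45% at 4 µM in either replicate, limit read from the data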;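 also: plate controls were PMA/ionomycin stimulated DMSO wells for no effect and unstimulated DMSO wells for full effect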
* = called active by the depositor. An excerpt weighted towards active compounds, which were near 1.8% of everything screened.

Screening COc1ccc(Cl)cc1C(=O)NNC(=O)CCNS(=O)(=O)c1ccccc1 returned Jurkat NFkB inh -21.5, 697 NFkB inh -15.4, UPR XBP1 act -5.7, CHOP UPR activ -1.1 and CRFBP-R2 block -5.0.
`CSc1nc2ccccc2cc1/C=C(\C#N)c1cccc(Cl)c1` gave Jurkat NFkB inh 54.1*, 697 NFkB inh -33.8, UPR XBP1 act 1.3, CHOP UPR activ -4.7, CRFBP-R2 block 5.7 and Jurkat NFkB conf 3.0.
CCc1c(C)nc2ncnn2c1NCCc1ccc(OC)cc1 was read as Jurkat NFkB inh 78.2*, 697 NFkB inh -15.2, UPR XBP1 act 0.6, CHOP UPR activ 4.2, CRFBP-R2 block -6.8 and Jurkat NFkB conf 68.0*.
`Cc1noc(C)c1CCC(=O)Nc1cc(C(=O)O)ccc1Cl` gave CRFBP-R2 block 11.5.
For C[C@H]1NC(=O)[C@@]2(C)[C@H](c3ccccc3)[C@H]3COc4ccccc4[C@@H]3N2C1=O the results were Jurkat NFkB inh 5.3, 697 NFkB inh 12.6, UPR XBP1 act 2.5, CHOP UPR activ -0.1 and CRFBP-R2 block 2.2.
`CCN(CC)CCn1c2c(c(SCC(=O)Nc3cc(C)on3)nc1=O)CCCC2` gave Jurkat NFkB inh 16.8, 697 NFkB inh -1.5, UPR XBP1 act -1.4, CHOP UPR activ 0.0 and CRFBP-R2 block 0.2.
`O=C1CC(NS(=O)(=O)c2ccc([N+](=O)[O-])cc2)CN1c1ccc(Cl)cc1` (centres undefined) gave Jurkat NFkB inh 5.4, 697 NFkB inh 19.2, UPR XBP1 act 0.3, CHOP UPR activ -0.9 and CRFBP-R2 block -14.1.
`O=C(C1CC1)N1CCN(c2ccc(O)cc2)CC1` gave Jurkat NFkB inh -12.8, 697 NFkB inh -30.7, UPR XBP1 act 2.6, CHOP UPR activ -1.1 and CRFBP-R2 block 18.7.
For CC(C)(C)c1ccc(C(=O)Nc2ccccc2Cl)cc1 the results were Jurkat NFkB inh -248.6, 697 NFkB inh -106.4, UPR XBP1 act -3.4, CHOP UPR activ 1.3, CRFBP-R2 block -44.8 and Jurkat NFkB conf -167.2.
`O=C(CCc1ccccc1)NCC(c1ccco1)N1CCc2ccccc21` (centres undefined) gave Jurkat NFkB inh 58.9*, 697 NFkB inh -33.7, UPR XBP1 act 5.2, CHOP UPR activ 2.3, CRFBP-R2 block 20.5 and Jurkat NFkB conf 21.5.
`CCOc1cccc2cc(-c3csc(NC(=O)CCC(=O)NCCN4CCCCC4C)n3)c(=O)oc12` (centres undefined) gave Jurkat NFkB inh -200.4, 697 NFkB inh -57.4, UPR XBP1 act 5.2, CHOP UPR activ 2.9, CRFBP-R2 block -0.8 and Jurkat NFkB conf -31.6.
`CCCCCCCCCCCCCCCC[n+]1ccc(C(N)=O)cc1` gave Jurkat NFkB inh 55.7*, 697 NFkB inh -57.7, UPR XBP1 act -1.3, CHOP UPR activ 1.2, CRFBP-R2 block 5.3 and Jurkat NFkB conf 39.9.
`COc1cccc2c1C1COC3C4CC(C(=O)O)C(C(C2)N13)N4C` (centres undefined) gave CRFBP-R2 block 29.3.
Screening COc1ccc(CNCCC(c2ccc(F)cc2)c2ccc(OC)cc2)cc1 (centres undefined) returned Jurkat NFkB inh -2.0, 697 NFkB inh 6.5, UPR XBP1 act -2.9, CHOP UPR activ -1.0 and CRFBP-R2 block -29.4.
`COc1ccc(-n2ncc3c(NC(C)C)ncnc32)cc1` gave Jurkat NFkB inh -175.7, 697 NFkB inh -242.3, UPR XBP1 act -3.3, CHOP UPR activ -2.8, CRFBP-R2 block -3.0 and Jurkat NFkB conf -124.1.
`Cc1cccc(S(=O)(=O)Nc2ccc(-c3nc4ccc(C)cc4s3)cc2)c1` gave Jurkat NFkB inh -178.8, 697 NFkB inh -165.0, UPR XBP1 act 4.4, CHOP UPR activ 5.0, CRFBP-R2 block -50.9 and Jurkat NFkB conf -52.0.
Screening CCOc1ccc(CCNC(=O)c2cccs2)cc1OCC returned Jurkat NFkB inh 5.1, 697 NFkB inh -5.0, UPR XBP1 act -2.3, CHOP UPR activ -0.6 and CRFBP-R2 block 5.0.
`CN(C)c1ccc(/C=N\Nc2ccccn2)cc1` gave Jurkat NFkB inh -185.5, 697 NFkB inh -193.1, UPR XBP1 act -3.9, CHOP UPR activ 7.2, CRFBP-R2 block 13.6 and Jurkat NFkB conf -59.8.
`CCOC(=O)C1=C(COC(=O)CCOc2cc(C)ccc2C)NC(=O)NC1C` (centres undefined) gave Jurkat NFkB inh 0.5, 697 NFkB inh 0.2, UPR XBP1 act -1.7, CHOP UPR activ -0.4 and CRFBP-R2 block -5.9.
CC(OC(=O)c1cccc(-n2cnnn2)c1)C(=O)NCc1ccccc1 (centres undefined) was read as Jurkat NFkB inh 0.2, 697 NFkB inh 2.0, UPR XBP1 act -1.9, CHOP UPR activ -2.4 and CRFBP-R2 block 0.3.
C/C(=N\NC(=O)C1(C)CC1(Br)Br)c1cccc(NC(=O)c2ccc(C)o2)c1 (centres undefined) was read as Jurkat NFkB inh 7.5, 697 NFkB inh 17.9, UPR XBP1 act -2.2, CHOP UPR activ 2.0 and CRFBP-R2 block -25.5.
For COc1ccccc1CCc1nnc(CCC(=O)NC(C)Cc2cccnc2)o1 (centres undefined) the results were Jurkat NFkB inh -5.2, 697 NFkB inh -10.9, UPR XBP1 act 1.0, CHOP UPR activ -0.7 and CRFBP-R2 block 3.0.
For O=C(Nc1ccccn1)c1cc2cc([N+](=O)[O-])ccc2s1 the results were Jurkat NFkB inh -155.6, 697 NFkB inh -9.9, UPR XBP1 act 12.6, CHOP UPR activ 13.2, CRFBP-R2 block 12.9 and Jurkat NFkB conf -94.7.
Screening O=C1/C(=C\c2cccs2)Sc2ccc3ccccc3c21 returned Jurkat NFkB inh -157.4, 697 NFkB inh -154.5, UPR XBP1 act 0.0, CHOP UPR activ 1.9, CRFBP-R2 block 5.9 and Jurkat NFkB conf -90.6.
For COc1ccc(Br)cc1/C(C)=N/NC1=NCCN1 the results were Jurkat NFkB inh 67.0*, 697 NFkB inh -29.4, UPR XBP1 act -2.8, CHOP UPR activ -0.8, CRFBP-R2 block -56.8 and Jurkat NFkB conf 33.7.
Screening Cc1cccc(N2CCN(C(=O)c3ccc(N4CCCC4=O)cc3)CC2C)c1 (centres undefined) returned Jurkat NFkB inh -1.0, 697 NFkB inh -5.3, UPR XBP1 act -0.8, CHOP UPR activ -0.1 and CRFBP-R2 block 1.3.
`CCN(CC)C(=O)c1ccc(/C=C/c2c[nH]c3ccccc23)[n+](C)c1` gave Jurkat NFkB inh 12.7, 697 NFkB inh 18.0, UPR XBP1 act 0.8, CHOP UPR activ -1.6 and CRFBP-R2 block -15.5.
`CC(C)N=C(NC#N)SCc1ccccc1F` gave Jurkat NFkB inh -6.7, 697 NFkB inh -14.6, UPR XBP1 act -3.2, CHOP UPR activ -1.1 and CRFBP-R2 block 6.5.
`COc1ccc(NC(=O)CN(C)C(=O)CNC(=O)c2cccs2)cc1` gave Jurkat NFkB inh 1.8, 697 NFkB inh -5.5, UPR XBP1 act -5.2, CHOP UPR activ 1.0 and CRFBP-R2 block -18.7.
